In ChEMBL document CHEMBL1121860, “Characterization of alpha-adrenoceptor populations. Quantitative relationships between cardiovascular effects initiated at central and peripheral alpha-adrenoceptors” (J Med Chem, 1981):

What was measured:
[1] = Partition coefficient (logD7.4); type: physicochemical; conditions: octanol/water, pH 7.4
Outline: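 Octanol against 0.1 M phosphate buffer at pH 7.4 and 37 °C. Drug at about 10^-4 M in octanol-saturated buffer was shaken for 1 h with buffer-saturated octanol, then left standing 6 h. Buffer-phase drug was measured by UV at λmax before and after partitioning, with GLC or potentiometric titration used for some compounds. Apparent P' is the mean of six partition experiments.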

[2] = target: T1, Adrenergic receptor alpha (Rattus norvegicus) (UniProt P15823+P23944+P43140+P22086+P19328+P22909); assay: Tested for central hypotensive activity in anesthetized normotensive rats at alpha adrenoceptor expressed as 25% decrease in mean arterial pressure
Outline: (§1)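 Male normotensive Wistar rats (190-220 g), pentobarbitone sodium 75 mg/kg ip, ventilated, ~37 °C; iv jugular dosing, one single dose per rat, randomized; carotid arterial pressure after ≥20 min equilibration with heparin; rats with MAP <100 or >150 mmHg excluded. Maximal MAP fall as % of preinjection; pC25 = log reciprocal dose (μmol/kg) for 25% fall, from log dose-response curves; points mean of 5-6 experiments.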

[3] = target: T1, Adrenergic receptor alpha (Rattus norvegicus); assay: Tested for peripheral hypertensive activity in pithed normotensive rats at alpha adrenoceptor expressed as increase in mean arterial pressure by 60 mmHg
Outline: (§2)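 Normotensive rats under hexobarbitone sodium 150 mg/kg ip, pithed via orbit, ventilated, ~37 °C, heparinized; after 20 min equilibration, single iv jugular doses in random order, 3-4 per rat with recovery between; carotid MAP rise (mmHg). pC60 = log reciprocal dose (μmol/kg) raising MAP by 60 mmHg, from log dose-response curves; points mean of 5-6 experiments.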

[4] = target: T1, Adrenergic receptor alpha (Rattus norvegicus); assay: Peripheral hypertensive activity in pithed normotensive rats.; type: functional; outline: as §2
[5] = target: T1, Adrenergic receptor alpha (Rattus norvegicus); assay: Central hypotensive activity in anesthetized normotensive rats.; type: functional; outline: as §1

Structure (SMILES)	logD [1]	pC25 [2]	pC60 [3]	pC60 [4]	pC25 [5]
Cc1cccc(C)c1/N=C1/NCCO1	1.28	1.96	1.51		
Cc1cccc(C)c1N=C1NCCCS1 [XYLAZINE]	1.34				
FC(F)(F)c1cc(Br)cc(Br)c1NC1=NCCN1	2.8			-0.26	
Clc1cccc(Cl)c1C1=CN2CCN=C2S1	2.02			2.4	2.77
c1ccc2c(c1)CCCC2C1=NCCN1 (stereo not given) [TETRAHYDROZOLINE]	-0.9			0.9	-0.16
Cc1cc(C(C)(C)C)cc(C)c1CC1=NCCN1 [XYLOMETAZOLINE]	0.4			1.12	0.26
CCN1CCc2nc(N)oc2CC1 [AZEPEXOLE]	0.05			-0.41	-0.14
Cc1csc(Cl)c1NC1=NCCN1 [TIAMENIDINE]	-0.17			1.2	0.69
c1ccc2c(CC3=NCCN3)cccc2c1 [NAPHAZOLINE]	-0.52			1.83	0.95
CC[C@H]1CCC[C@@H](C)[C@@H]1NC1=NCCO1	1.39	2.32	2.11		
Clc1cccc(Cl)c1NC1=NCCN1				1.78	2.04
Brc1cc(Br)c(N=C2NCCN2)c(Br)c1	2.51			0.65	
CC(Oc1c(Cl)cccc1Cl)C1=NCCN1 (stereo not given) [LOFEXIDINE]	0.73			1.99	2.09
Clc1cccc(Cl)c1/C=N/NC1=NCCN1	2.12			0.23	0.63
Clc1cccc(Cl)c1NC1=NCCCN1				-0.79	
Clc1cccc(Cl)c1N=C1NCCN1 [CLONIDINE]	0.85				
Cc1cccc(C)c1NC1=NCCCS1				-0.02	0.62
C=CCN1CCc2nc(N)sc2CC1 [TALIPEXOLE]	1.09			0.69	1.43
c1cc2c(c(NC3=NCCN3)c1)CCCC2 [TRAMAZOLINE]	-0.62			1.8	0.55
Clc1cc(Br)cc(Cl)c1N=C1NCCN1	2.31			1.22	0.84
Brc1c(NC2=NCCN2)ccc2nccnc12 [BRIMONIDINE]	0.31			1.56	1.55
Clc1cccc(Cl)c1SC1=NCCN1	1.36			1.24	0.88
Clc1cccc(Cl)c1CC1=NCCN1	-0.53			1.17	0.68
Clc1cccc(Cl)c1N=C1NCCCN1	-0.34				
